Compounds with a hit are over-represented: about 3.1% of the library has one in this group of screens.
PHOSPHO1 inh: inhibitors of human PHOSPHO1 phosphatase; Q8TCT1; recombinant PHOSPHO1, absorbance phosphatase assay; inhibition, % at 13.3 µM; actives 1.1% (n = 290,000); AID 1565; in the data active = inhibition above about 60%
Target sequence (Q8TCT1 whole entry, looked up): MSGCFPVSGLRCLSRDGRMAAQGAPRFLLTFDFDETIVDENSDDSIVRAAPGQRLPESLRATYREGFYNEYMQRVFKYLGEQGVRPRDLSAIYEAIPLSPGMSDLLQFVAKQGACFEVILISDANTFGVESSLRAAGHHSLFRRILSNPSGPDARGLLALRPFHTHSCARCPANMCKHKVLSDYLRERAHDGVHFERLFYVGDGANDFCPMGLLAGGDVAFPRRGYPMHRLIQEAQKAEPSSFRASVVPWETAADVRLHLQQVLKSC
HCV core dimer: blocks dimerization of HCV core protein | AID 1899 | inhibition, % at 5 µM | actives 0.33% (n = 300,000) | TR-FRET GST/Flag-core106 dimerization, 1536-well;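 active = inhibition above the mean of all tested compounds plus 3 SD, set per screening campaign, cut at about 45% in these data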
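Assay system – GST-tagged and Flag-tagged HCV core protein residues 1-106 · Quantity – core106 proteins, GST 13.5 nM and Flag 17 nM · Benchmarks – unlabelled core106 and no-GST-core106 wells · Read-out basis – percent inhibition of core106 dimerization signal · Detection – time-resolved FRET, ex 340 nm, em 617 and 671 nm · Schedule – 4 h at 22.5 °C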
HCV NS3 hel inh: inhibitors of Hepatitis C virus NS3 helicase; NS3 helicase DNA unwinding, Cy5 molecular beacon fluorescence; inhibition, % at 10.9 µM; actives 0.56% (n = 290,000); AID 1800;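 active = inhibition above the mean of all tested compounds plus 3 SD, set per campaign, cut at about 35% in these data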;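 note: 0% = DMSO wells and 100% = thioflavine S control wells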
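Control set: DMSO versus 110 µM thioflavine S; Material: NS3 helicase fragment of HCV; Measured by: Cy5 fluorescence at 0 and 60 min, beacon hairpin quenching; Read-out basis: percent inhibition from t60/t0 fluorescence ratio; Times: reaction time 60 min, 25 °C; Repeats: single replicate; Compound dosing: single dose, 10.9 µM nominal final, DMSO 0.8% final.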
IMP-1 inhibitor: blocks Pseudomonas aeruginosa IMP-1 metallo-beta-lactamase; inhibition, % at 5.6 µM; actives 0.45% (n = 290,000); purified IMP-1, nitrocefin hydrolysis, epi-absorbance fluorescence;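 active = inhibition above the mean plus 3 SD of all compounds in the same screening run, cut at about 4.5% in these data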;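 note: 0% = IMP-1 with DMSO and 100% = DMSO wells lacking enzyme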
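System: Purified IMP-1 | Read-out basis: Percent enzyme inhibition | Controls: IMP-1 with DMSO as 0%, enzyme-free DMSO as 100% | Replicates: One well per compound | Doses: 5.6 µM nominal single concentration | Detection: Epi-absorbance fluorescence, 480 nm excitation, 530 nm emission | Incubation: 25 °C, 15 min preincubation, 25 min reaction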
VIM-2 inh: inhibitors of Pseudomonas aeruginosa VIM-2 metallo-beta-lactamase; purified VIM-2, nitrocefin hydrolysis, epi-absorbance fluorescence; inhibition, % at 5.6 µM; actives 0.89% (n = 290,000); AID 1527;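 active = inhibition above the mean of all tested compounds plus 3 SD, cutoff set per screening run, cut at about 7.5% in these data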;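 note: red hydrolysis product quenches plate fluorescence so inhibitors raise well fluorescence; 0% = enzyme with DMSO and 100% = DMSO without enzyme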
SUMO HTRF inh: blocks human SUMOylation mediated by UBC9; inhibition, % at 35 µM; actives 0.36% (n = 290,000); HTRF SUMOylation assay, SAE1/SAE2 + UBC9, in vitro; in the data active = inhibition above about 50%, passing the limit was not always enough
Target sequence (P63279 whole entry, looked up): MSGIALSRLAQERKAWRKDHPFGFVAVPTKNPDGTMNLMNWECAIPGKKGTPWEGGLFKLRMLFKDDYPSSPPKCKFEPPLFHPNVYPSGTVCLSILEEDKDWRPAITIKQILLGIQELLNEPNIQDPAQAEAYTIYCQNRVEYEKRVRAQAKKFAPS
* marks the source's active call; other numbers are inactive results; . = not tested or not shown.

SMILES | PHOSPHO1 inh | HCV core dimer | HCV NS3 hel inh | IMP-1 inhibitor | VIM-2 inh | SUMO HTRF inh
CCOC(=O)/C(=N\Nc1ccc(OC)cc1)c1csc(Nc2ccccc2)n1 | 90* | 2 | 7 | -4 | -4 | -12
Cc1nc2ccc(-c3ccccc3)cc2o1 | 79* | -6 | 2 | -3 | -1 | 18
O=C(O)c1ccccc1NC(=O)C1CCN(S(=O)(=O)c2cccc3nsnc23)CC1 | 30 | -1 | 13 | -2 | 1 | 8
CC(=O)c1c(COC(=O)c2cccnc2)nc2ccccc2[n+]1[O-] | 88* | 13 | 19 | 0 | 2 | 5
Nc1nc(Nc2ccccc2Cl)cc(=O)[nH]1 | 40 | 7 | -3 | -2 | -3 | 23
COc1ccc2c(c1)C=C(CN1CCN(C3CCCC3)C(CCO)C1)CO2 (stereo unspecified) | 24 | -2 | 5 | -1 | -3 | 6
COc1ccc(CCNc2nc(-c3ccncc3)cs2)cc1OC | 13 | 2 | -24 | 0 | 2 | -12
S=c1[nH]c2ccc(Cl)cc2[nH]1 | -3 | -8 | 0 | -6 | -4 | 7
O=c1c2ccccc2nc(-c2ccc([N+](=O)[O-])cc2)n1O | 61* | 12 | 5 | -2 | -3 | -5
COc1ccccc1/C=C/C=C1\Oc2c(ccc(O)c2CN2CCN(CCO)CC2)C1=O | 19 | -24 | -55 | 27* | 2 | 29
CCc1ccc(/C=C/c2c[nH]c3ccccc23)[n+](CC)c1 | 0 | -26 | -7 | -1 | -3 | 14
S=C(Cc1cccnc1)N1CCOCC1 | 60* | -1 | 2 | -4 | 0 | -1
CCc1nc2ccc(C(=O)Nc3ccc(NC(C)=O)cc3)cc2nc1CC | -9 | 0 | -4 | -2 | -1 | -2
CC(C)Oc1ccc(CN2CCC(n3nccc3NC(=O)C3CC3)CC2)cc1 | 14 | 5 | 2 | -2 | -3 | 6
CCOC(=O)c1c(CN(C)C)n(-c2ccc(C)cc2)c2cc(Br)c(O)cc12 | -6 | -3 | -52 | -3 | 8.4* | -4
O=C(COC(=O)c1n[nH]c2ccccc12)c1cccc(Br)c1 | 61* | 7 | -5 | -3 | -1 | -2
COc1ccc2[nH]c(=S)[nH]c2c1 | 92* | -9 | 5 | -4 | -6 | 21
CCN(CC)S(=O)(=O)c1cccc(C(=O)N/N=C/c2cccc(O)c2O)c1 | -5 | -1 | 46* | -2 | -3 | 30
CC1CCCN(S(=O)(=O)c2ccc3[nH]c4c(c3c2)CCCC4)C1 (stereo unspecified) | 42 | 4 | -2 | -2 | 1 | -17
S=c1nc(Cc2ccccc2)[nH]c2ccccc12 | -38 | 38 | -4 | -3 | -3 | -6
O=C(OCCNc1nc(-c2ccccc2)nc2ccccc12)c1ccncc1 | 33 | -5 | -8 | -5 | 9.6* | -6
O=C(Nc1nnc(CSCc2ccccc2F)s1)c1cccc([N+](=O)[O-])c1 | -24 | 30 | 13 | 0 | 5 | 13
Cc1ccc2c(C)ccc(O)c2n1 | 5 | 3 | 5 | -3 | -6 | -21
O=C(OCC(=O)N1CCN(C(=O)c2ccco2)CC1)c1cc(-c2ccc(Cl)c(Cl)c2Cl)nc2ccccc12 | 20 | 29 | -7 | -4 | -4 | -36
CC(Sc1nnc(-c2ccncc2)n1C)C(=O)Nc1nccs1 (stereo unspecified) | -16 | 4 | 10 | -2 | 0 | 6
O=C(CCn1c(=O)c2cccn2c2cccnc21)NCc1cccc(Cl)c1 | 7 | 5 | 0 | 22* | -6 | 24
CCN(CC)C(=S)Sc1c(-c2ccccc2)c2cc(Cl)ccc2[nH]c1=O | 88* | 5 | -2 | -2 | -3 | -117
O=S(=O)(Nc1c(F)cccc1F)c1ccc(Cl)nc1 | . | -4 | . | . | . | .
COc1ccc(OC)c(C2CC(=O)N3CN(c4ccccc4)CSC3=C2C#N)c1 (stereo unspecified) | 83* | 25 | 18 | -2 | -2 | 10
Cn1c(Cc2ccccc2)nnc1SCC(=O)NCCc1ccccc1 | -24 | 0 | 12 | -1 | 0 | -2

High-throughput results from PubChem.
